Measured values of several laboratories.
Protocols differ between the studies behind these lines.

Structure (SMILES) | assay | system | conditions | solubility
O=c1[nH]c2ccccc2n1CCCN1CCC(n2c(=O)[nH]c3cc(Cl)ccc32)CC1 | – | FaSSIF | 24 h, pH 7.4, 37 °C | 135 µg/mL
CC(/C=C/[C@@H]1C[C@]2(CO2)CC(C)(C)O1)=C\C[C@H]1OC[C@@H](NC(=O)/C=C\[C@H](C)OC(=O)C(C)(C)C)CO1 | HPLC | PBS | – | > 10 µM
COc1ccc2c(c1)NC(=O)CN2c1nc(C)nc2c1CCC2 | – | aqueous buffer | pH 7.4 | 26.4 µg/mL
CC[C@H](C)[C@H](NC(=O)[C@H](CCCNC(=N)N)NC(=O)[C@H](CCC(=O)O)NC(C)=O)C(=O)N[C@H]1CSSC[C@@H](C(=O)N[C@H](C(N)=O)[C@@H](C)O)NC(=O)[C@H](CCCNC(=N)N)NC(=O)[C@H](Cc2c[nH]cn2)NC(=O)[C@H](Cc2cccc3ccccc23)NC(=O)CNC(=O)[C@H](Cc2c[nH]c3ccccc23)NC(=O)[C@H](CC(=O)O)NC(=O)[C@H](CCC(N)=O)NC(=O)[C@H](Cc2cccc3ccccc23)NC(=O)[C@H](C(C)C)NC1=O | – | PBS | pH 7.4 | 160 µg/mL
C#Cc1ccc2c(c1)C(c1ccccn1)=NCc1c(-c3cnco3)ncn1-2.Cl | – | water | 24 h, 25 °C | 5560 µg/mL
CC[C@H](C)[C@H](NC(C)=O)C(=O)N[C@H]1CSSC[C@@H](C(=O)N[C@H](C(N)=O)[C@@H](C)O)NC(=O)[C@H](CCCNC(=N)N)NC(=O)[C@H](Cc2cnc[nH]2)NC(=O)[C@H](Cc2cccc3ccccc23)NC(=O)CNC(=O)[C@H](Cc2c[nH]c3ccccc23)NC(=O)[C@H](CC(=O)O)NC(=O)[C@H](CCC(N)=O)NC(=O)[C@H](Cc2c[nH]c3ccccc23)NC(=O)[C@H](C(C)C)NC1=O | – | PBS | pH 7.4 | 150 µg/mL
CC[C@H](C)[C@H](NC(=O)[C@H](Cc1ccccc1)NC(=O)[C@H](Cc1ccc(O)cc1)NC(=O)[C@@H]1CCCN1C(=O)[C@@H](N)Cc1ccc(O)cc1)C(=O)N1CCC[C@H]1C(=O)N[C@@H](C)C(=O)NCC(=O)N[C@H](CCCCN)C(=O)NCC(=O)N[C@@H](CCC(=O)O)C(=O)N[C@H](C(=O)N[C@@H](CC(N)=O)C(=O)N[C@@H](CC(C)C)[C@@H](O)CC(=O)N[C@H](C(=O)N[C@@H](C)C(=O)N[C@@H](CCC(=O)O)C(=O)N1CCC[C@@H]1C(=O)N[C@@H](CCCCNC(=O)CCC(=O)O[C@H]1CC[C@@]2(C)C(=CC[C@H]3[C@@H]4CC[C@H]([C@H](C)CCCC(C)C)[C@@]4(C)CC[C@@H]32)C1)C(N)=O)C(C)C)C(C)C | – | aqueous buffer | pH 6.5 | > 2450 µg/mL
C=CC[C@@]1(C)NC(=O)CNC(=O)[C@H](Cc2c[nH]c3ccccc23)NC(=O)[C@H](CC(=O)O)NC(=O)[C@H](CCC(N)=O)NC(=O)[C@H](Cc2c[nH]c3ccccc23)NC(=O)[C@H](C(C)C)NC(=O)[C@@H](NC(=O)[C@@H](NC(C)=O)[C@@H](C)CC)CSSC[C@@H](C(=O)N[C@H](C(N)=O)[C@@H](C)O)NC(=O)[C@H](CCCNC(=N)N)NC(=O)[C@H](Cc2c[nH]cn2)NC1=O | – | PBS | pH 7.4 | 3350 µg/mL
Clc1ccc(CSc2nnc(-c3ccccn3)n2Cc2ccco2)cc1Cl | – | aqueous buffer | pH 5 | < 0.1 µg/mL
O=C(Nc1ccc(-c2ccc(C(=O)Nc3cccc4cccc(S(=O)(=O)O)c34)cc2)cc1)c1ccc([N+](=O)[O-])cc1 | – | water | – | 4.7 µg/mL
COc1cc(C)c2[nH]cc(/C=N/NC(=N)NCCc3cccnc3)c2c1 | – | PBS | 2 h, pH 7.4 | 30.1 µM
COc1ccc(NC(=O)N2CCCCN3[C@H](CN(C)C)[C@H](c4ccc(C#Cc5ccccc5)cc4)[C@@H]3C2)cc1 | – | aqueous buffer | pH 7 | 33 µM
CC[C@H](C)[C@H](NC(C)=O)C(=O)N[C@H]1CSSC[C@@H](C(=O)N[C@H](C(N)=O)[C@@H](C)O)NC(=O)[C@H](CCCNC(=N)N)NC(=O)[C@H](Cc2c[nH]cn2)NC(=O)[C@](C)(CC)NC(=O)CNC(=O)[C@H](Cc2c[nH]c3ccccc23)NC(=O)[C@H](CC(=O)O)NC(=O)[C@H](CCC(N)=O)NC(=O)[C@H](Cc2c[nH]c3ccccc23)NC(=O)[C@H](C(C)C)NC1=O | – | PBS | pH 7.4 | 3470 µg/mL
O=C1C=C(N(Cc2ccc(Cl)nc2)CC(F)F)CO1 | – | water | pH 7 | 3000 µg/mL
